The structures appear in SMILES notation.

In test [1] the test system is Rattus norvegicus. Nature of the test: In vivo dose required to inhibit vas deferens contraction by 25% after pretreatment with prazosin in pithed rats. (prejunctional). It counts as functional. In outline: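 Pithed rats pretreated with prazosin (1 mg/kg). Compound given iv in cumulative doses. ED25 is the dose (μg/kg) inhibiting vas deferens contraction by 25%. Separate groups of rats (n = 4-6).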

The target of test [2] is Adrenergic receptor alpha-2 (Rattus norvegicus) (UniProt P22086+P19328+P22909). In words: Antagonist potency towards alpha-2 adrenergic receptor determined as the dose required to produce a two fold shift of the dose-response curve to UK-14304 on the twitch response of the vas deferens (in vitro);AG- agonist. The format is functional, tissue-based. Particulars: filed as agonist.

For test [3], the system named is Rattus norvegicus. Nature of the test: In vivo ED40 is the raising diastolic blood pressure by 40 mm Hg in pithed rats. (postjunctional). Particulars: Artery. The format is functional. A digest of the protocol:
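Pithed rats, compound given iv in cumulative doses. ED40 is the dose (μg/kg) raising diastolic blood pressure by 40 mmHg. Separate groups of rats (n = 4-6).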

Test [4] deals with Adrenergic receptor alpha-1 (Rattus norvegicus). Nature of the test: […] towards alpha-1 adrenergic receptor determined as the dose required to produce a two fold shift of the cirazoline on diastolic blood pressure (in vitro). Particulars: Artery.
For test [5], the system named is Adrenergic receptor alpha-2 (Rattus norvegicus). Nature of the test: Agonism at alpha-2 adrenergic receptor, determined as dose required to produce a two fold shift of the cumulative dose-response curve to UK-14304 on the twitch response in rat vas deferens.
For test [6], the system named is Rattus norvegicus. Nature of the test: In vivo antagonist dose producing two fold shift of cirazoline in pithed rats. (postjunctional). The format is functional. A digest of the protocol:
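Pithed rats, separate groups (n = 4-6). Cirazoline cumulative dose-response on diastolic blood pressure (postjunctional α1) was recorded with and without antagonist given iv. The antagonist dose (μg/kg, iv) giving a twofold rightward shift of the cirazoline curve was reported as DR2.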

Test [7] concerns Rattus norvegicus. Nature of the test: In vivo antagonist dose producing two fold shift of UK-14,304 in pithed rats. (prejunctional).
Test [8] concerns the target Adrenergic receptor alpha-1 (Rattus norvegicus) (UniProt P15823+P23944+P43140). In words: Agonism at alpha-1 adrenergic receptor, determined as the dose required to produce a two fold shift of the cirazoline on diastolic blood pressure. It counts as functional, tissue-based. Particulars: Artery.
In test [9] the target is T1, Adrenergic receptor alpha-2 (Rattus norvegicus, UniProt P22086+P19328+P22909).
T1 sequence (P22086 whole entry): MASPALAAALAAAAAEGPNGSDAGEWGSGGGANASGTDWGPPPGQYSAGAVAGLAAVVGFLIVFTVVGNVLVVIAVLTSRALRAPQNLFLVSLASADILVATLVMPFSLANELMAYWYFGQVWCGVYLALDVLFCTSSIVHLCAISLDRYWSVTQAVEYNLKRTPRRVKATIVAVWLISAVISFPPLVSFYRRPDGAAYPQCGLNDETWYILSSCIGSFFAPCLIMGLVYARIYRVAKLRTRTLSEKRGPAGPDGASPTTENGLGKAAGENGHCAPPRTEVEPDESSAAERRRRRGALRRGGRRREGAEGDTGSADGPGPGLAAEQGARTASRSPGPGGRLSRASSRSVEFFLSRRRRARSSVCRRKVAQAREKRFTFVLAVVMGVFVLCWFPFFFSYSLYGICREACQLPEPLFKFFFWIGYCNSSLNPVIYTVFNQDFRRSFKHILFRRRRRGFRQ
T1 sequence (P19328 whole entry): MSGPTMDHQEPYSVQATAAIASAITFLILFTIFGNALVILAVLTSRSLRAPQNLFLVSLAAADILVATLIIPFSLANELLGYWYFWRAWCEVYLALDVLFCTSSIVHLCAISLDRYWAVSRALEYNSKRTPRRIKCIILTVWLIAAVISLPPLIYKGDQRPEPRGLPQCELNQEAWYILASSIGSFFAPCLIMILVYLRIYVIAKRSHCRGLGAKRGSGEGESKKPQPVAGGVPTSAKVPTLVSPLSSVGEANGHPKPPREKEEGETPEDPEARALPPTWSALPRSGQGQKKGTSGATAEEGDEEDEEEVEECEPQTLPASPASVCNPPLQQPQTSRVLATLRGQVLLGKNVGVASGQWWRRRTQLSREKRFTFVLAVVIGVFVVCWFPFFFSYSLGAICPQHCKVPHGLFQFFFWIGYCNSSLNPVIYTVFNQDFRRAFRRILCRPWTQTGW
T1 sequence (P22909 whole entry): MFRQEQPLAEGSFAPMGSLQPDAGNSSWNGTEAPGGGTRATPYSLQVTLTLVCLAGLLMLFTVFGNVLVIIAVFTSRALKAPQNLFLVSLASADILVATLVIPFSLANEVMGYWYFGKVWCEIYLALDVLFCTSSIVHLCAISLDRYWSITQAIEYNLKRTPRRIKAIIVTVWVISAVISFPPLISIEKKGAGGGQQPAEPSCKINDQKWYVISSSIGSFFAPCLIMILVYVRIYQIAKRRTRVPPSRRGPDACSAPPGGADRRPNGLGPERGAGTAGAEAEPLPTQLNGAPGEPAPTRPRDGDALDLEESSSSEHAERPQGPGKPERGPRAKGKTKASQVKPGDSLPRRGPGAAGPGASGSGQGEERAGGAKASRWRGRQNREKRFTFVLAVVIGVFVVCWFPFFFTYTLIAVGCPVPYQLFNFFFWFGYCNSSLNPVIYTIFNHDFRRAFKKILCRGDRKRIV
Nature of the test: Inhibition of saturable binding of [3H]idazoxan to alpha2-site in rat cerebral cortical membranes. It counts as cell membranes, Membrane.

Regarding `c1ccc(CN2c3ccccc3CC2C2=NCCN2)cc1` (centres undefined), the ED25 with Rattus norvegicus [1] was 0.0095 mg/kg. In [2], the Prejunctional antagonist potency result was “Agonist”. The ED40 in the test with Rattus norvegicus [3] was 0.308 mg/kg. For the same molecule, the Postjunctional antagonist potency in test [4] is 120. In addition, in test [5], the Prejunctional agonist potency is 0.02. The DR2 with Rattus norvegicus [6] stood at 0.0543 mg/kg; with Rattus norvegicus [7], 0.0087 mg/kg. Moreover, the Postjunctional agonist potency in [8] stood at 0. In addition, in [9], the Ki (commonly a measure of affinity in units of concentration, obtained from inhibition or displacement) is 1.87 nM.

Values taken from ChEMBL document CHEMBL1124112, “Indoline analogues of idazoxan: potent alpha 2-antagonists and alpha 1-agonists” (J Med Chem, 1988).
